The text below walks through data of ChEMBL document CHEMBL1275434, “In vitro evaluation of CBR-2092, a novel rifamycin-quinolone hybrid antibiotic: studies of the mode of action in Staphylococcus aureus” (Antimicrob Agents Chemother, 2008).

In assay [1] the test system is Staphylococcus aureus. Put plainly: Antimicrobial activity against Staphylococcus aureus CB1882 harboring rpoB R484H mutant gene, L520 deficient gyrA gene and R236 duplicated parC gene by broth microdilution method. Format: functional. The method, boiled down: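 CLSI broth microdilution MIC in MHII broth with 0.002% (vol/vol) polysorbate 80. Isolates came from daily stepwise broth passage at sub-MIC drug (MHII without polysorbate 80, 10^6 CFU/ml inoculum, 20–24 h shaking at 37°C), were purified drug-free, and were sequenced at target loci.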
Background: In broth dilution the organism is exposed to a series of concentrations in liquid medium.

The test system of assay [2] is Staphylococcus aureus. Description: Antimicrobial activity against Staphylococcus aureus CB1887 harboring rpoB R484H, L520 deficient gyrA, […], R236 duplicated parC and parC H103Y mutant genes selected after ABT-719 exposure for 20 days by agar dilution method. Format: functional. To be noted: CB1887, 480 h. (In agar dilution the substance is mixed into plates at graded concentrations.)

The test system of assay [3] is Staphylococcus aureus. Put plainly: Antimicrobial activity against Staphylococcus aureus CB1523 harboring rpoB H481Y and gyrA A26V mutant genes selected after 0.25 ug/ml drug exposure by broth microdilution method. Format: functional. The method, boiled down: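 CLSI broth microdilution in cation-adjusted Mueller-Hinton (MHII) broth supplemented with 0.002% (vol/vol) polysorbate 80 to limit compound loss to plastic. Strains are spontaneous single-step mutants isolated on agar from an rpoB H481Y parent (RN4220 background), purified through drug-free passage with the resistance phenotype re-verified as stable before testing; target loci genotyped by PCR amplification and sequencing.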

Assay [4] concerns Staphylococcus aureus. Description: Inhibition of RNA synthesis in quinolone-resistant Staphylococcus aureus CB814 harboring gyrA S84L and parC S80F mutant genes assessed as decrease in [5,6-3H]uridine incorporation at 0.5 ug/ml. Format: functional, organism-based. The method, boiled down:
(§1)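 Macromolecular synthesis time course in S. aureus, measuring incorporation of [methyl-3H]thymidine (DNA), [5,6-3H]uridine (RNA) or [2,3-3H]D-alanine (cell wall). At each time point, incorporation is expressed as percent of the DMSO-treated control culture. Incorporation at time zero is set to 100%.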

The subject of assay [5] is Staphylococcus aureus. Put plainly: Antimicrobial activity against rifampin-sensitive Staphylococcus aureus CB190 harboring rpoB Q468L mutant gene by broth microdilution method. Format: functional. The method, boiled down:
(§2)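 CLSI broth microdilution MIC in cation-adjusted Mueller-Hinton (MHII) broth supplemented with 0.002% (vol/vol) polysorbate 80, included to limit compound loss to plastic surfaces.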

In assay [6] the test system is Staphylococcus aureus. Description: Antimicrobial activity against Staphylococcus aureus CB1418 harboring rpoB H481Y and gyrA D705N mutant genes selected after 0.1 ug/ml drug exposure by broth microdilution method.
Assay [7] concerns Staphylococcus aureus. Description: Inhibition of DNA synthesis in rifamycin-resistant Staphylococcus aureus CB370 harboring rpoB H481Y mutant gene assessed as decrease in [methyl-3H]thymidine incorporation at 0.5 ug/ml. Type of assay: functional, organism-based. Summed up: as §1
For orientation: Uptake of a labelled nucleoside into DNA is a usual measure of proliferation.

Assay [8] concerns Staphylococcus aureus. Description: Antimicrobial activity against Staphylococcus aureus CB1871 harboring rpoB H481Y mutant gene by broth microdilution method.
Assay [9] deals with Staphylococcus aureus. Description: Antimicrobial activity against Staphylococcus aureus CB1881 harboring rpoB R484H mutant gene and L520 deficient gyrA gene by agar dilution method. Type of assay: functional. Summed up:
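CLSI agar dilution MIC on MHII base medium against stepwise-passage isolates; passage was in MHII broth without polysorbate 80, daily at 37°C.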

Assay [10] concerns Staphylococcus aureus. Put plainly: Antimicrobial activity against rifampin-sensitive Staphylococcus aureus CB190 harboring rpoB H481Y mutant gene by broth microdilution method. Format: functional. The method, boiled down:
as §2

Values after ≈ are worked out from the molar mass of the structure shown. Active and inactive are the calls of the source. The rule behind the calls is not given here.

In general, MIC refers to the lowest concentration that inhibits growth of the organism. A low value points to inhibition by little substance. Regarding `CO[C@H]1/C=C/O[C@@]2(C)Oc3c(C)c(O)c4c(O)c(c(/C=N/N5CCC(N(C)C6([C@@H]7CCN(c8c(F)cn9c(=O)c(C(=O)O)cc(C%10CC%10)c9c8C)C7)CC6)CC5)c(O)c4c3C2=O)NC(=O)/C(C)=C\C=C\[C@H](C)[C@H](O)[C@@H](C)[C@@H](O)[C@@H](C)[C@H](OC(C)=O)[C@@H]1C`, the MIC is 1 µg/mL (≈ 0.83 µM) in the assay on Staphylococcus aureus [1]; over 8 µg/mL against Staphylococcus aureus [2]; 1 µg/mL (≈ 0.83 µM) in the assay on Staphylococcus aureus [3]; 0.25 µg/mL (≈ 0.207 µM) against Staphylococcus aureus [5]; 0.5 µg/mL (≈ 0.415 µM) in the assay with Staphylococcus aureus [6]; 0.12 µg/mL (≈ 0.0996 µM) against Staphylococcus aureus [8]. Also, the MIC against Staphylococcus aureus [9] stood at 0.25 µg/mL (≈ 0.207 µM); against Staphylococcus aureus [10] it was 0.12 µg/mL (≈ 0.0996 µM). For the same compound, the outcome in the assay on Staphylococcus aureus [4] and with Staphylococcus aureus [7] was Active.
